Broadly, the IC50 is the concentration that gives 50% inhibition. Low values mean greater potency in that assay, high ones weaker potency in that assay. The term GI50 denotes the concentration that inhibits growth by half. The term TGI denotes the concentration at which net growth stops. The low end stands for more potent growth arrest, the high end for less potent growth arrest.

A value given as a limit tells only on which side of the number the result lay.

The values that follow come from ChEMBL document CHEMBL2346534, “Design, synthesis and in vitro anti-proliferative activity of 4,6-quinazolinediamines as potent EGFR-TK inhibitors” (Eur J Med Chem, 2013).

The target in assay [1] is Epidermal growth factor receptor (Homo sapiens, UniProt P00533). Kind of assay: Inhibition of EGFR tyrosine kinase (unknown origin) using poly (Glu,Tyr) as substrate after 30 mins by ADP-GloTM assay. For orientation: ADP-Glo first removes unused ATP, then detects ADP through luciferase.
Chain of Epidermal growth factor receptor (P00533 whole entry): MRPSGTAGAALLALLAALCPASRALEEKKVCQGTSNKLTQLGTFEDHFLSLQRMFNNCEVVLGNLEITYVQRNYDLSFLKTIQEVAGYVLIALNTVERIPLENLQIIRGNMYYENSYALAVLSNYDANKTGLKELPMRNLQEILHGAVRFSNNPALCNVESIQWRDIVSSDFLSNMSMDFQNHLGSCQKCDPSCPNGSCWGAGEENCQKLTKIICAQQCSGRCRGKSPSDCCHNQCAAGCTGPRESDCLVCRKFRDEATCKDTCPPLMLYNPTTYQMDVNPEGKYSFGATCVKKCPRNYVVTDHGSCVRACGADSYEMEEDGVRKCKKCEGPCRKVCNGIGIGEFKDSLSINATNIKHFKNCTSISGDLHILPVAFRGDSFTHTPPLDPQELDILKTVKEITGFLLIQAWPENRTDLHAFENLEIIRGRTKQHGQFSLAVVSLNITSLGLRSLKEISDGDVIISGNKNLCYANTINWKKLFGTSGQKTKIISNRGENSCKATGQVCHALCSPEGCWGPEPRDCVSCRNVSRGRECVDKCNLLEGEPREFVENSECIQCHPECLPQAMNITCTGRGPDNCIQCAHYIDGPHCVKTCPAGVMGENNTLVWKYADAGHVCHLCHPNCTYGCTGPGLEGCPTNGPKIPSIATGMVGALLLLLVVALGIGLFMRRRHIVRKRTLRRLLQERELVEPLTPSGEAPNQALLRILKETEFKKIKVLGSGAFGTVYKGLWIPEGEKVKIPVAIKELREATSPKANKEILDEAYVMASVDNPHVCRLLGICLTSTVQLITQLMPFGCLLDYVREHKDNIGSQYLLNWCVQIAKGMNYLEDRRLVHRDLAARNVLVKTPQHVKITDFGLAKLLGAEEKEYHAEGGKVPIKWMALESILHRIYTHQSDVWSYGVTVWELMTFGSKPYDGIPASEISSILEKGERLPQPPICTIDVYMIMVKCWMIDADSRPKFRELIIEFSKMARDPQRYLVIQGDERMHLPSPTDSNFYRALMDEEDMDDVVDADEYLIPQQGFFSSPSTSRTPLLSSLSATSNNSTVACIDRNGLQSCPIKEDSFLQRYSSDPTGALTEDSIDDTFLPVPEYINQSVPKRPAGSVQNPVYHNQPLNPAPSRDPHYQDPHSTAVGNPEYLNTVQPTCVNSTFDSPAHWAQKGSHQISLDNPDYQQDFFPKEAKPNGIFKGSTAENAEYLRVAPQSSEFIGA
For the next assay, the system named is PC-3. The experiment in a line: Cytotoxicity against human PC3 cells after 48 hrs by SRB assay. It counts as functional. Particulars: PC-3, 48 h. The gist of the method: (§1)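 NCI 60-panel five-dose screen. Cells in RPMI 1640 with 5% FBS and 2 mM L-glutamine are plated at 5000–40,000 cells/well by doubling time and preincubated 24 h at 37 °C in 5% CO2. Drug in DMSO is tested at 0.01, 0.1, 1, 10 and 100 μM for 48 h. Cells are TCA-fixed, stained with SRB and read at 515 nm. GI50 is the concentration giving 50% reduction in net protein increase relative to time-zero and control plates.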

The next assay concerns OVCAR-8. Kind of assay: Cytotoxicity against human OVCAR8 cells after 48 hrs by SRB assay. As to conditions: OVCAR-8, 48 h. It counts as functional. The gist of the method:
as §1
For orientation: The SRB assay estimates cell density from bound dye.

The next assay has as its system UACC-257. The experiment in a line: Cytotoxicity against human UACC257 cells after 48 hrs by SRB assay. The format is functional. As to conditions: UACC-257, 48 h. The gist of the method:
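NCI 60 five-dose screen. Cells in RPMI 1640 with 5% FBS and 2 mM L-glutamine, plated at 5000–40,000 cells/well by doubling time, pre-incubated 24 h at 37 °C, 5% CO2. Time-zero plates TCA-fixed at drug addition. Final concentrations 0.01, 0.1, 1, 10 and 100 µM (DMSO stock), 48 h exposure. TCA fixation, 0.4% SRB stain, absorbance 515 nm. GI50 from [(Ti−Tz)/(C−Tz)]×100 = 50.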

A further assay deals with SNB-19. Kind of assay: Cytotoxicity against human SNB19 cells after 48 hrs by SRB assay. The format is functional. Particulars: SNB-19, 48 h. In outline:
as §1

The next assay concerns SNB-75. The experiment in a line: Cytotoxicity against human SNB75 cells after 48 hrs by SRB assay. It counts as functional. As to conditions: SNB-75, 48 h. The gist of the method:
as §1

The nature of assay [2]: Cytotoxicity against human EKVX cells after 48 hrs by SRB assay. The format is functional. The gist of the method:
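NCI 60-panel five-dose screen. Cells in RPMI 1640 with 5% FBS and 2 mM L-glutamine, plated at 5000–40,000 cells/well by doubling time, preincubated 24 h at 37 °C/5% CO2. Drug from DMSO stock added at 0.01, 0.1, 1, 10 and 100 µM, then 48 h. TCA fixation, SRB stain, absorbance at 515 nm, time-zero plates included. GI50 = 50% reduction in net protein increase versus control.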

Setting [3] is: read-out: LC50 (the source's name).

`NC(=O)Nc1ccc2ncnc(Nc3ccc(Cl)cc3)c2c1` yielded a half-inhibitory concentration (IC50) in assay [1] of 0.061 µM. For the same compound, the GI50 in the assay with PC-3 was found to be 16.7 µM; in the assay with OVCAR-8, 21.7 µM; in the assay with UACC-257, 23.5 µM; in the assay with SNB-19 it was 9.02 µM; with SNB-75, 3.36 µM; in assay [2], 0.37 µM. Further, the TGI in the assay on PC-3 is 92.5 µM; in the assay with OVCAR-8, more than 100 µM; in the assay on UACC-257, 75.2 µM; with SNB-19, more than 100 µM; with SNB-75 it was 47 µM; in assay [2], 4.46 µM. Besides, the CC50 (with PC-3 (setting [3]); in the assay on OVCAR-8 (setting [3]); in the assay on UACC-257 (setting [3]); in the assay with SNB-19 (setting [3]); in the assay on SNB-75 (setting [3]); in assay [2] (setting [3])) was more than 100 µM in each case.
